The source made the active and inactive calls. The calls are words filed in the database; no cut-off is given here.
What was measured:
HeLa [1] = experiment: Downregulation of cyclin E protein expression in TdT-deficient human HeLa cells at 30 uM by Western blot analysis; format: ADME, cell-based
Summary of the method: (§1)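 1 × 10^6 cells were incubated with or without compound, then lysed in cold buffer (50 mM Tris, 150 mM NaCl, 10 mM EDTA, 1% Triton) with protease inhibitors. Equal protein was run on 8–12% SDS-PAGE and blotted to nitrocellulose. Membranes were probed overnight at 4 °C with antibodies to cyclin E2, cyclin A, p53 or caspase 3, detected by HRP/ECL, and normalized to actin by densitometry.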

HeLa [2] = experiment: Cell cycle arrest in TdT-deficient human HeLa cells assessed as accumulation at G1 phase at 30 uM after 24 hrs by propidium iodide staining-based FACS flow cytometric analysis relative to vehicle-treated control; format: ADME
Summary of the method: (§2)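 Cells at 2.5 × 10^5 cells/mL were treated 24 h with compound or vehicle. They were washed in PBS, trypsinized, and stained 30 min at 4 °C in the dark with 0.1% sodium citrate, 0.1% Triton X-100 and propidium iodide. Analysis was by FACScan flow cytometry, giving the percentage of cells in G0/G1, S and G2/M.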

HeLa [3] = experiment: Cytotoxicity against TdT-deficient human HeLa cells assessed as growth inhibition after 24 to 48 hrs by MTT assay; format: cell-based
Summary of the method: (§3)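 MOLT-4 cells were grown in RPMI-1640 and HeLa cells in DMEM, with 10% FCS at 37 °C. Cells were seeded at 10^5 per well, given 24 h to attach, then exposed to compounds (0.1–100 range) for 24 or 48 h. MTT at 1 mg/mL was added for 2 h at 37 °C, formazan was dissolved in DMSO, and absorbance read at 550 nm versus 0.5% DMSO vehicle. IC50 was obtained by regression, in triplicate.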

[4] = target: T1, DNA polymerase lambda (Homo sapiens) (UniProt Q9UGP5); experiment: Inhibition of human recombinant full length DNA polymerase lambda using [3H]dTTP as substrate and 10 poly(dA)/oligo(dT) as template-primer after 15 mins by scintillation counting analysis
T1 sequence (whole entry): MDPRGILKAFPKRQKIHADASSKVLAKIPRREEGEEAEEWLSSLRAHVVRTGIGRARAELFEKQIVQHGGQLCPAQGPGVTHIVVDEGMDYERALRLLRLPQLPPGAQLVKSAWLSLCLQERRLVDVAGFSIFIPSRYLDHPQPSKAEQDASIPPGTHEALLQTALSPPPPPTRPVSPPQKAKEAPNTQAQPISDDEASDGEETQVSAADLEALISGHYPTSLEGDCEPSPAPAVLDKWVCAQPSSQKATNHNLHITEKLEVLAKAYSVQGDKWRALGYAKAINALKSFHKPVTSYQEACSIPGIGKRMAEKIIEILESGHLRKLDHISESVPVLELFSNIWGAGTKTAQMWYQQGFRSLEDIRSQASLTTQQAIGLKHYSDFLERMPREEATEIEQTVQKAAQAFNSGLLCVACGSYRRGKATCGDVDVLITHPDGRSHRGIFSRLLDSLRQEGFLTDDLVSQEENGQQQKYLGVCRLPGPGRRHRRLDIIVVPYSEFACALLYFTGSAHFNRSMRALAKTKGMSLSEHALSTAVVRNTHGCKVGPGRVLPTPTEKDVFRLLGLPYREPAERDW
Summary of the method: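 Recombinant full-length human pol λ at 50 nM was assayed with 0.2 μM poly(dA)/oligo(dT)10:1 (3′-OH ends) and 5 μM [3H]dTTP (5 Ci/mmol). Incubation was 15 min at 37 °C. TCA precipitates were scintillation counted.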

[5] = target: T1, DNA polymerase lambda (Homo sapiens); experiment: Inhibition of human recombinant full length DNA polymerase lambda TdT-like activity using [3H]dNTP as substrate after 10 mins by scintillation counting analysis
Summary of the method: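 Full-length recombinant human pol λ (>90% pure) was tested for template-independent activity. Acid-insoluble radioactivity was counted, and ID50 came from dose–response fitting.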

MOLT-4 [6] = experiment: Cytotoxicity against human MOLT4 cells overexpressing TdT assessed as growth inhibition after 24 to 48 hrs by MTT assay; format: functional, cell-based; summary of the method: as §3
[7] = target: T2, DNA nucleotidylexotransferase (Homo sapiens, UniProt P04053); experiment: Inhibition of human recombinant TdT using [3H]dNTP as substrate after 10 mins by scintillation counting analysis
Summary of the method: (§4)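 TdT was from Trevigen. TCA-precipitated radioactivity was counted. ID50 came from dose–response fitting. For kinetics, DNA or dNTP was varied at increasing inhibitor, and Ki was obtained via Cheng–Prusoff for a competitive model.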

DNA polymerase beta = DNA polymerase beta (Homo sapiens, UniProt P06746); experiment: Inhibition of human recombinant DNA polymerase beta
HeLa [8] = experiment: Cell cycle arrest in TdT-deficient human HeLa cells assessed as decrease of cells in G2 phase at 30 uM after 24 hrs by propidium iodide staining-based FACS flow cytometric analysis relative to vehicle-treated control; format: ADME; design: scale not given: the % may be the effect or the level left; summary of the method: as §2
MOLT-4 [9] = experiment: Cell cycle arrest in human MOLT4 cells overexpressing TdT assessed as accumulation at G1 phase at 30 uM after 24 hrs by propidium iodide staining-based FACS flow cytometric analysis relative to vehicle-treated control; format: functional; summary of the method: as §2
MOLT-4 [10] = experiment: Cell cycle arrest in human MOLT4 cells overexpressing TdT assessed as decrease of cells in G2 phase at 30 uM after 24 hrs by propidium iodide staining-based FACS flow cytometric analysis relative to vehicle-treated control; format: functional; design: scale not given: the % may be the effect or the level left; summary of the method: as §2
MOLT-4 [11] = experiment: Downregulation of cyclin E protein expression in human MOLT4 cells overexpressing TdT at 30 uM by Western blot analysis; format: functional, cell-based; summary of the method: as §1
Homo sapiens [12] = organism: Homo sapiens; experiment: Binding affinity to human TdT/DNA binary complex
Summary of the method: (§5)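 Association (kon) and dissociation (koff) rates measured for binding to binary enzyme–DNA and ternary enzyme–DNA–dNTP complexes of TdT.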

[13] = target: T2, DNA nucleotidylexotransferase; experiment: Competitive inhibition of human TdT using TTP as substrate; summary of the method: as §4
Homo sapiens [14] = organism: Homo sapiens; experiment: Binding affinity to human TdT/DNA/dNTP ternary complex; summary of the method: as §5
[15] = target: T2, DNA nucleotidylexotransferase; experiment: Non-competitive inhibition of human TdT using 3'-OH as substrate
MOLT-4 [16] = experiment: Induction of apoptosis in human MOLT4 cells overexpressing TdT assessed as caspase-3 cleavage by Western blot analysis; format: functional, cell-based; summary of the method: as §1
HeLa [17] = experiment: Induction of apoptosis in TdT-deficient human HeLa cells assessed as caspase-3 cleavage by Western blot analysis; format: cell-based; summary of the method: as §1
MOLT-4 [18] = experiment: Upregulation of p53 protein expression in human MOLT4 cells overexpressing TdT at IC50 after 30 hrs by Western blot analysis; format: functional, cell-based; summary of the method: as §1
MOLT-4 [19] = experiment: Cell cycle arrest in human MOLT4 cells overexpressing TdT assessed as decrease of cells in G1 phase at 30 uM after 24 hrs by propidium iodide staining-based FACS flow cytometric analysis relative to vehicle-treated control; format: functional; design: scale not given: the % may be the effect or the level left; summary of the method: as §2
MOLT-4 [20] = experiment: Cell cycle arrest in human MOLT4 cells overexpressing TdT assessed as accumulation at S phase at 30 uM after 24 hrs by propidium iodide staining-based FACS flow cytometric analysis relative to vehicle-treated control; format: functional; summary of the method: as §2
MOLT-4 [21] = experiment: Downregulation of cyclin A protein expression in human MOLT4 cells overexpressing TdT at 30 to 50 uM by Western blot analysis; format: functional, cell-based; summary of the method: as §1
HeLa [22] = experiment: Cell cycle arrest in TdT-deficient human HeLa cells at 30 uM after 24 hrs by propidium iodide staining-based FACS flow cytometric analysis; format: ADME; summary of the method: as §2
MOLT-4 [23] = experiment: Downregulation of cyclin A protein expression in human MOLT4 cells overexpressing TdT at 30 uM by Western blot analysis; format: functional, cell-based; summary of the method: as §1

T2 sequence (P04053 whole entry): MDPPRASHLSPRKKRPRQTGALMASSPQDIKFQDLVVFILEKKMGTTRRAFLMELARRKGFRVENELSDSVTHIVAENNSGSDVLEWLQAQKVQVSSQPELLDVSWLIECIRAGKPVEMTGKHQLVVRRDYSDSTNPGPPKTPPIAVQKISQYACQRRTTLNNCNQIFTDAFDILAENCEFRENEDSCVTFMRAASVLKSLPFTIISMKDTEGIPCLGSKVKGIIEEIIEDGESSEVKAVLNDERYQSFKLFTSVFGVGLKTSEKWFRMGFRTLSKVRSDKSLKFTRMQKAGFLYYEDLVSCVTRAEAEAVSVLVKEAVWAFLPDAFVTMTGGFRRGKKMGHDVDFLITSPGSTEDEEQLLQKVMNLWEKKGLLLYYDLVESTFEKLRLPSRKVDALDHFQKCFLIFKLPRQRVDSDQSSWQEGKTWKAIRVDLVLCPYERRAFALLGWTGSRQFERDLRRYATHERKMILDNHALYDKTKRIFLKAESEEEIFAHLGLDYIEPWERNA

Row | Structure (SMILES) | ID50 [4] | ID50 [5] | ID50 [7] | IC50 (DNA polymerase beta) | IC50 (HeLa [3]) | IC50 (MOLT-4 [6]) | also measured
1 | N#Cc1ccc(C(=O)c2c[nH]c(/C=C/C(=O)CC(=O)C(=O)O)c2)cc1 | > 40 µM | 40 µM | 1.1 µM | > 40 µM | > 40 µM | > 40 µM | –
2 | O=C(/C=C/c1cc(C(=O)c2ccccc2F)c[nH]1)CC(=O)C(=O)O | > 40 µM | 27 µM | 1.7 µM | > 40 µM | > 40 µM | 20 µM | inhibition (Homo sapiens [12]): Active; Ki [13]: 0.5 µM; inhibition (Homo sapiens [14]): inactive; Ki [15]: 0.4 µM
3 | O=C(/C=C/c1cc(C(=O)c2ccc(F)cc2)c[nH]1)CC(=O)C(=O)O | > 40 µM | 40 µM | 0.58 µM | > 40 µM | > 40 µM | > 40 µM | –
4 | O=C(/C=C/c1cn(Cc2ccc(F)cc2)c2ccccc12)CC(=O)C(=O)O | > 40 µM | > 40 µM | 10 µM | > 40 µM | > 40 µM | > 40 µM | –
5 | COc1ccc(Cn2cc(/C=C/C(=O)CC(=O)C(=O)O)c3ccccc32)cc1 | > 40 µM | > 40 µM | 10 µM | > 40 µM | > 40 µM | > 40 µM | –
6 | CCOC(=O)C(=O)CC(=O)/C=C/c1cc(C(=O)c2ccccc2F)c[nH]1 | > 40 µM | 27 µM | 20 µM | > 40 µM | > 40 µM | 15 µM | –
7 | C/C=C/n1cc(/C=C/C(=O)CC(=O)C(=O)O)c2ccccc21 | > 40 µM | 10 µM | 33 µM | > 40 µM | > 40 µM | > 40 µM | –

Continued, in another order:

Row | ID50 [4] | ID50 [5] | ID50 [7] | IC50 (DNA polymerase beta) | Structure (SMILES) | IC50 (HeLa [3]) | IC50 (MOLT-4 [6]) | also measured
8 | > 40 µM | > 40 µM | 26 µM | > 40 µM | CCCCn1cc(/C=C/C(=O)CC(=O)C(=O)O)c2ccccc21 | 30 µM | 30 µM | Activity (HeLa [1]): Toxic; Activity (HeLa [2]): 20%; Activity (HeLa [8]): 10%; Activity (MOLT-4 [9]): 20%; Activity (MOLT-4 [10]): 10%; Activity (MOLT-4 [11]): Active
9 | > 40 µM | > 40 µM | 0.9 µM | > 40 µM | O=C(/C=C/c1cn(Cc2ccc(O)cc2)c2ccccc12)CC(=O)C(=O)O | > 40 µM | 20 µM | inhibition (Homo sapiens [12]): Active; Ki [13]: 0.45 µM; inhibition (Homo sapiens [14]): inactive; Ki [15]: 0.5 µM
10 | > 40 µM | > 40 µM | 4.7 µM | > 40 µM | CCOC(=O)C(=O)CC(=O)/C=C/c1cc(C(=O)c2ccc(C#N)cc2)c[nH]1 | > 40 µM | 30 µM | Activity (MOLT-4 [16]): Active; Activity (HeLa [17]): Non-toxic; inhibition (Homo sapiens [12]): Active; Activity (MOLT-4 [18]): Active; Activity (MOLT-4 [19]): 30%; Ki [13]: 1.5 µM; Activity (MOLT-4 [20]): 44%; Activity (MOLT-4 [21]): Active; inhibition (Homo sapiens [14]): inactive; Activity (HeLa [22]): Non-toxic; Ki [15]: 1.7 µM
11 | > 40 µM | > 40 µM | 9.5 µM | 40 µM | O=C(/C=C/c1cc(C(=O)c2ccccc2)cn1Cc1ccc(F)cc1)CC(=O)C(=O)O | > 40 µM | 9 µM | Activity (MOLT-4 [16]): Active; Activity (HeLa [17]): Non-toxic; Activity (MOLT-4 [18]): Active; Activity (MOLT-4 [19]): 30%; Activity (MOLT-4 [23]): Active; Activity (MOLT-4 [20]): 44%; Activity (HeLa [22]): Non-toxic
12 | > 40 µM | > 40 µM | 16.3 µM | > 40 µM | CC(C)CCn1cc(/C=C/C(=O)CC(=O)C(=O)O)c2ccccc21 | > 80 µM | 20 µM | –
13 | > 40 µM | 35 µM | 0.78 µM | > 40 µM | O=C(/C=C/c1cc(C(=O)c2cccc(F)c2)c[nH]1)CC(=O)C(=O)O | > 40 µM | > 40 µM | –
